Compound activity deposited in PubChem by Johns Hopkins Ion Channel Center.
Most compounds without a hit are left out; they make up all but 3.5% or so of the library.
MrgX1 PAM: human MrgX1 positive allosteric modulation, primary screen. Q96LB2. MrgX1-HEK293, Fluo-4 calcium flux, FDSS; stronger effect = higher value. B-score at 10 µM. actives 0.63% (n = 310,000). AID 588675;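 active means plate-corrected calcium response at least 3 library SD above typical, normal starting fluorescence, not activating the receptor alone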;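 further: compound read alongside a low EC10 to EC30 dose of BAM8-22 agonist; peak minus trough fluorescence over baseline measured at the second addition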
Target sequence (Q96LB2 whole entry, looked up): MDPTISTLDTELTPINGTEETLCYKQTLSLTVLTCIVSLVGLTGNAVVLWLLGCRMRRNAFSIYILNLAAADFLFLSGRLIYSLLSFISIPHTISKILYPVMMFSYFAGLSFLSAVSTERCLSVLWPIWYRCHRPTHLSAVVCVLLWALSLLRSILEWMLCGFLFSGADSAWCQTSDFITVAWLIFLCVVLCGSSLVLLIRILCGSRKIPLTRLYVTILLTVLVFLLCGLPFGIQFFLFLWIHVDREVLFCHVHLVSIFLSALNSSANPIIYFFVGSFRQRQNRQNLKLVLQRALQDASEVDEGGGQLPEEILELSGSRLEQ
RGS4 pot: potentiators or activators of RGS4. HEK293 M3R/inducible RGS4, carbachol calcium flux Fluo4; stronger effect = lower value. actives 0.92% (n = 310,000). B-score at 10 µM. AID 463111;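 active means B-score of the integrated calcium signal more than 4 SD below the library mean, with starting fluorescence not abnormally high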;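 further: negative B-score means reduced calcium response which marks RGS4 activation or potentiation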
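Test system: HEK293 cells with stable M3R and inducible RGS4; also added: carbachol at ECmax as muscarinic agonist stimulus; schedule: dye loading 30 min 37 °C, buffer rest 30 min RT; technique: kinetic calcium fluorescence imaging with Fluo4-AM dye, 2 µM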
MrgX1 antag: antagonists of human MrgX1 receptor; Q96LB2; MRGX1-HEK293 calcium flux, Fluo-4, BAM8-22 antagonism; stronger effect = lower value; B-score at 10 µM; actives 1.3% (n = 310,000); AID 588676;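 active means calcium-response B-score plate-corrected more than 3 library SD below zero, starting fluorescence within 5 deviations, no agonist response on first addition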;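 further: peak minus trough fluorescence over baseline after final BAM8-22 challenge near maximal dose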
MrgX1 ag: agonists of human MrgX1 receptor; MrgX1-HEK293 cells, Fluo-4 calcium fluorescence, agonist mode; stronger effect = higher value; Q96LB2; actives 0.44% (n = 310,000); B-score at 10 µM;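 active means calcium response B-score plate-corrected fluorescence ratio at least 3 library SD, with starting fluorescence B-score inside 5 SD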
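System: HEK293 cells stably expressing human MrgX1 receptor; Dosing: test compound in the initial addition of three; Schedule: overnight plating, then 30 min 37 °C plus 30 min room-temperature dye loading; Detection: kinetic calcium dye fluorescence, Fluo-4 NW; Controls: per-plate positive and negative controls for Z′ factor.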
RGS4 block: human RGS4 inhibition; P49798; B-score at 10 µM; actives 0.45% (n = 310,000); HEK293 M3R/RGS4 inducible, Fluo-4 calcium flux; stronger effect = higher value; triggered by carbachol at its EC20;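 active means B-score, a plate-corrected calcium signal, over three deviations above library mean, with baseline fluorescence within five deviations of library mean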;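 further: RGS4 expression induced by doxycycline in cells with stable M3 receptor; B-score is computed from the integrated fluorescence ratio over baseline after carbachol; higher B-score means a larger calcium signal and so more RGS4 inhibition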
Target sequence (P49798 whole entry, looked up): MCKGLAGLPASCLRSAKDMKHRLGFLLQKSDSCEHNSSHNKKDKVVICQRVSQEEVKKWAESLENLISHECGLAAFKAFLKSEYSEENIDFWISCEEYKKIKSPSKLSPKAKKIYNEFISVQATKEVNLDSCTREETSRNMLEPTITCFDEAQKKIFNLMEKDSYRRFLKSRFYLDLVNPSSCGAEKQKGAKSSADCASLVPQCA
Numbers stand for hits; - = inactive; . = no result shown.

SMILES	MrgX1 PAM	RGS4 pot	MrgX1 antag	MrgX1 ag	RGS4 block
Cc1cccn2c(=O)c(C(=O)NC3CCCCC3C)c(O)nc12 (stereo not given)	-	-	-	-	-
CC1CCC(C(C)C)C(OP(=O)(c2ccc(N(C)C)cc2)C(O)c2cccnc2)C1 (stereo not given)	-	-	-8.7	-	-
Cc1ccccc1N/C(=C(/C(Cl)=C(Cl)Cl)[N+](=O)[O-])n1nnc2ccccc21	-	-	-5	-	-
CCOCCCn1c(=N)c(C(=O)NCc2ccc3c(c2)OCO3)cc2c(=O)n3cccc(C)c3nc21	-	-8.5	-	-	-
O=C(CCNC(=O)C1CCN(S(=O)(=O)c2ccc(F)cc2)CC1)NCc1cccc(Cl)c1	-	-	-	-	-
COc1ccc(CC(=O)Nc2cccc(-c3nnc(-c4ccc(C)cc4)o3)c2)cc1OC	-	-10	-	-	-
CC(C)(C)OC(=O)N1CCC(c2c(C(=O)N3CCN(C(=O)c4ccco4)CC3)cnn2-c2ccc(F)cc2F)CC1	-	-	-	-	-
Cc1ccccc1NC(=O)C1c2ccccc2Oc2ccccc21	-	-	-	-	-
Cc1cc(C=C2C(=O)c3ccccc3C2=O)c(C)n1-c1ccccc1	8.5	-	-	-	-
CC1CCCCN1CCNC(=O)c1ccc2c(c1)N(Cc1ccccc1F)C(=O)c1ccccc1S2=O (stereo not given)	-	-7.4	-	-	-
COc1ccc(C(=O)NCCCn2ccnc2)cc1	-	-	-	-	-
Cc1ccc(S(=O)(=O)NN2C(=O)/C(=C\c3ccc(Cl)cc3)SC2=S)cc1	-	-	-	-	-
CN(CC(=O)Nc1cccc(F)c1)C(=O)CC1CCCCC1	-	-	-	-	-
Cc1cccc(NC(=O)c2cc(-c3cc(Cl)ccc3O)n[nH]2)c1	-	-	-	-	-
CN1OC(Cn2cc(C#N)c(=O)n(C)c2=O)CC1c1ccccc1 (stereo not given)	-	-	-5.8	-	-
CCN(CC)CCOC(=O)c1ccc(NC(=O)/C=C/c2cccs2)cc1	-	-7.08	-	-	-
O=C(Nc1ccc(Cl)c(C(=O)N2CCOCC2)c1)c1ccccc1	-	-	-	-	-
Cc1nn(Cc2ccccc2)c(Cl)c1/C=C/C(=O)OC(C)C(=O)N1CCCC1 (stereo not given)	-	-	-5.9	-	-
Cc1cc(C(F)F)n2nc(C(=O)Nc3cccc(S(=O)(=O)N4CCOCC4)c3)nc2n1	-	-	-	-	-
CCOC(=O)CSc1nc(-c2ccccc2)nc2c1oc1ccccc12	-	-7.3	-	-	-
COC(=O)N1CCCc2cc(C)ccc21	-	-	-	-	-
CCN1CCN(C(=O)C2COc3ccccc3O2)CC1 (stereo not given)	-	-	-	-	-
C[C@H]1CN=C(Nc2ccccc2)N1CC1CCCCC1	-	-	-	-	-
COc1ccc(CCN2C(=O)CSC2=S)cc1OC	-	-	-	-	-
O=C(CNC(=O)C(c1ccccc1)c1ccccc1)N/N=C/c1ccc(O)cc1O	-	-	-5.73	-	-
SMILES	MrgX1 PAM	RGS4 pot	MrgX1 antag	MrgX1 ag	RGS4 block
CCS(=O)(=O)C1=NN2C(=N)/C(=C\c3ccc(OS(=O)(=O)c4ccccc4)cc3)C(=O)N=C2S1	7.2	-	-	-	-
Cc1nn(C)c(C(=O)N/N=C/c2ccccc2)c1[N+](=O)[O-]	-	-9.9	-	-	-
CCc1noc(C)c1C(=O)N1CCN(S(=O)(=O)c2c(C)c(C)cc(C)c2C)CC1	-	-	-	-	-
CS(=O)(=O)C1=NSC2=NC(=O)/C(=C\c3ccc(OC(=O)c4ccco4)c(Br)c3)C(=N)N21	16.7	-	-	-	-
O=C(Nc1ccccc1)c1ccc[nH]1	-	-	-	-	-
CC(=O)c1ccccc1OC(=O)COc1ccc(Cl)cc1C	-	-	-	-	-
COc1cc(N2CCCC2)c(OC)cc1/C=C1/NC(=S)NC1=O	-	-	-5.4	-	-
Cc1ccc(CNC(=O)Cc2ccc(-c3ccccc3)cc2)cc1	-	-	-	-	-
COc1ccc(C(=O)NC(=S)NNC(=O)c2cnccn2)cc1OC	-	-	-	-	-
O=C1CC(NS(=O)(=O)c2cc(F)ccc2F)CN1c1ccc2c(c1)OCCO2 (stereo not given)	-	-	-	-	-
CCCCSc1nc2sc3c(c2c(=O)n1-c1ccccc1)CCN(C)C3	-	-7.3	-	-	-
CCO[C@@H]1OC(C(=O)NCc2ccccc2)=C[C@H](c2coc3ccccc3c2=O)[C@H]1CCCO	-	-	-5.9	-	-
COc1ccc(CN(C(=O)CSc2nnc(-c3ccc(F)cc3)o2)c2ccc(F)cc2)cc1	-	-	-	-	-
COc1cc(C)ccc1OCCOCCN(C)Cc1ccccc1	-	-	-6.5	-	-
O=C1CCCN1CCCNC(=S)Nc1ccccc1	-	-	-	-	-
CCS(=O)(=O)c1ncc(CO)n1CCc1ccccc1	-	-	-	-	-
FC(F)(F)c1cc(CCN2C(=S)NC[C@@H]2CC2CCCCC2)cc(C(F)(F)F)c1	-	-9.8	-	-	-
COc1ccc(/C=C2/SC(=O)N(NS(=O)(=O)c3ccccc3)C2=S)cc1OC	-	-	-	27	-
CCc1ccc(OCC(=O)NNC(=O)Cc2ccc(S(=O)(=O)N3CCOCC3)s2)cc1	-	-	-6.9	-	-
Cc1ccc(CCC(=O)Nc2ccc([N+](=O)[O-])cc2)o1	-	-	-	-	-
CC(=O)NC1=NC(=O)/C(=C/c2cc(C)n(-c3ccc(NC(C)=O)cc3)c2C)S1	-	-	-4.5	-	-
Oc1ccc(N=C/C=C/c2ccc(Br)cc2)cc1-c1nc2ccccc2s1	-	-	-	-	6.23
CC1CCN(Cc2ccc(NC(=O)C3CCN(c4nnc(-n5cccc5)s4)CC3)cc2)CC1	-	-8.2	-	-	-
C=CC[n+]1c(-c2ccc(OCC)cc2)csc1NNC(=O)Nc1ccccc1	-	-	-6.23	-	-
O=C(NC1=NCCS1)c1cc(-c2cccc(Br)c2)nc2ccccc12	-	-	-	-	-
CN1CCN(C2=Cc3ccccc3Sc3cc(F)c(Cl)cc32)CC1	-	-10	-	-	-
O=C(CSc1nnc(-c2cccnc2)n1Cc1ccco1)N1c2ccccc2Sc2ccccc21	-	.	-4.53	-	.
NC(=O)[C@@H]1CCNc2c(I)cc([N+](=O)[O-])cc2C(=O)N[C@@H](CCC(=O)O)C(=O)N[C@@H](CO)C(=O)N1	-	.	-6.5	-	.
CN1CCc2cc3c(c4c2[C@H]1[C@H](O)c1ccccc1-4)OCO3	-	-7.37	-	-	-
COc1ccc(-c2n[nH]c(C)c2-c2ccc(Cl)cc2)c(O)c1	-	-	-	-	-
